Measured values published in ChEMBL document CHEMBL1126111, “Potential antitumor agents. 21. Structure determination and antitumor activity of imidazo[2,1-b]thiazole guanylhydrazones” (1992).

Experiments:
Type in all cases: functional
Details in all cases: route intraperitoneal
Mus musculus [1] = experiment: Antitumor activity in mice bearing Ehrlich ascites tumor cells at 100 mg/kg ip
How it was run: (§1)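 Female Swiss mice (average weight 21 ± 1 g), groups of eight, implanted with 10^6 Ehrlich ascites tumor cells from donor mice; single ip dose in DMSO given 24 h later, starting at 100 mg/kg, repeated at lower doses in new groups if active. Deaths followed for 60 days; % T/C = mean survival time treated vs vehicle controls (10 mice).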

Mus musculus [2] = experiment: Antitumor activity in mice bearing Ehrlich ascites tumor cells at 50 mg/kg ip; how it was run: as §1
Mus musculus [3] = experiment: Antitumor activity in mice bearing Ehrlich ascites tumor cells at 25 mg/kg ip; how it was run: as §1
Mus musculus [4] = experiment: Antitumor activity in mice bearing Ehrlich ascites tumor cells at 12.5 mg/kg ip; how it was run: as §1

Q: `Cc1nc2sccn2c1/C=N/N=C(N)N.Cl` was tested. Which T/C (Mus musculus [1]) did it give?
A: The T/C was 100%.

Q: Which T/C (Mus musculus [2]) does the source give for `Cl.N=C(N)N/N=C/c1c(-c2ccccc2)nc2n1CCS2` here?
A: Its T/C is 100%.

Q: How did the T/C (Mus musculus [2]) turn out when `Cc1nc2n(c1/C=N/N=C(N)N)CCS2.Cl` was run?
A: The T/C was 100%.

Q: How did the T/C (Mus musculus [3]) turn out when `Cc1ccc(-c2nc3sccn3c2/C=N/N=C(N)N)cc1.Cl` was run?
A: Its T/C is 110%.

Q: With `Cl.N=C(N)N/N=C/c1c(Cl)nc2n1CCS2` as the molecule, how does the T/C (Mus musculus [1]) read?
A: The T/C was 180%.

Q: With `Cl.N=C(N)N/N=C/c1c(-c2ccc(Cl)cc2)nc2sccn12` as the molecule, how does the T/C (Mus musculus [4]) read?
A: The T/C was 190%.

Q: How did the T/C (Mus musculus [2]) turn out when `Cl.N=C(N)N/N=C/c1c(-c2ccccc2)nc2sccn12` was run?
A: Its T/C is 120%.

Q: Which T/C (Mus musculus [2]) does the source give for `Cl.N=C(N)N/N=C/c1c(Cl)nc2sccn12` here?
A: Its T/C is 200%.

Q: How did the T/C (Mus musculus [2]) turn out when `Cc1ccc(-c2nc3n(c2/C=N/N=C(N)N)CCS3)cc1.Cl` was run?
A: The T/C was 100%.

Q: `O=c1[nH]cc(F)c(=O)[nH]1` [FLUOROURACIL] was tested. Which T/C (Mus musculus [1]) did it give?
A: The T/C was 180%.
